ChEMBL document CHEMBL2331324, “Synthesis and biological evaluation of guanidino analogues of roscovitine” (Eur J Med Chem, 2013)

Tests used:
[1] = target: Misshapen-like kinase 1 (Homo sapiens) (UniProt Q8N4C8); assay: Inhibition of recombinant MINK1 (unknown origin) assessed as residual activity using [gamma-33P]ATP as substrate at 1 uM
Summary of the method: (§1)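 Selectivity panel run under previously published conditions. Screened at 1 μM in duplicate. Reactions started with [γ-33P]ATP (800 cpm/pmol) at 5, 20 or 50 μM, chosen to be at or below each enzyme's ATP Km. Stopped with phosphoric acid, spotted onto P81 filters. Result expressed as residual kinase activity.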

[2] = target: Mitogen-activated protein kinase 8 (Homo sapiens) (UniProt P45983); assay: Inhibition of recombinant JNK1 (unknown origin) assessed as residual activity using [gamma-33P]ATP as substrate at 1 uM; summary of the method: as §1
[3] = target: RAC-beta serine/threonine-protein kinase (Homo sapiens) (UniProt P31751); assay: Inhibition of recombinant PKB beta (unknown origin) assessed as residual activity using [gamma-33P]ATP as substrate at 1 uM; summary of the method: as §1
[4] = target: Serine/threonine-protein kinase Chk1 (Homo sapiens) (UniProt O14757); assay: Inhibition of recombinant CHK1 (unknown origin) assessed as residual activity using [gamma-33P]ATP as substrate at 1 uM
Summary of the method: (§2)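 Recombinant kinase panel screened at 1 µM in duplicate. Reactions started with [γ-33P]ATP (800 cpm/pmol) at 5, 20 or 50 µM, chosen to sit at or below each enzyme's ATP Km. Stopped with phosphoric acid and spotted onto P81 filters. Result given as residual kinase activity.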

[5] = target: Ephrin type-A receptor 4 (Homo sapiens) (UniProt P54764); assay: Inhibition of recombinant EPH-A4 (unknown origin) assessed as residual activity using [gamma-33P]ATP as substrate at 1 uM; summary of the method: as §2
[6] = target: Eukaryotic translation initiation factor 2-alpha kinase 3 (Homo sapiens) (UniProt Q9NZJ5); assay: Inhibition of recombinant EIF2AK3 (unknown origin) assessed as residual activity using [gamma-33P]ATP as substrate at 1 uM; summary of the method: as §2
[7] = target: Dual specificity tyrosine-phosphorylation-regulated kinase 2 (Homo sapiens) (UniProt Q92630); assay: Inhibition of recombinant DYRK2 (unknown origin) assessed as residual activity using [gamma-33P]ATP as substrate at 1 uM; summary of the method: as §2
Sequence of Dual specificity tyrosine-phosphorylation-regulated kinase 2 (Homo sapiens) (Q92630 whole entry): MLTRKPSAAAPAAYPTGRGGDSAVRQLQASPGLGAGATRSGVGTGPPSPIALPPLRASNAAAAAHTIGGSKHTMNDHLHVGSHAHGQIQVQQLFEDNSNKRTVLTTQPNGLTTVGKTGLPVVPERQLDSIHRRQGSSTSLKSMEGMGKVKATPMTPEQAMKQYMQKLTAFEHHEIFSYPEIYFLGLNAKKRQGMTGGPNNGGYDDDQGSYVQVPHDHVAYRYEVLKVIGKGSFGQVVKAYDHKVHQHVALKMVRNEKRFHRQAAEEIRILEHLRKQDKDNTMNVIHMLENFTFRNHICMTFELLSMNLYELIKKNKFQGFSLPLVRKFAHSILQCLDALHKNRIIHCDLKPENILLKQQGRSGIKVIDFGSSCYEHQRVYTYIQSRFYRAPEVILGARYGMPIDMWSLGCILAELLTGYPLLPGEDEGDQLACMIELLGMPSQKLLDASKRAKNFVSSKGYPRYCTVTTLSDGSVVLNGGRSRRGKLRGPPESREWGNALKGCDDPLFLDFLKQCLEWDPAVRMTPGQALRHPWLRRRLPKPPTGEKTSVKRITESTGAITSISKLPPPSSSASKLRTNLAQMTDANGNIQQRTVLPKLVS

[8] = target: Mitogen-activated protein kinase 12 (Homo sapiens) (UniProt P53778); assay: Inhibition of recombinant p38 MAPKgamma (unknown origin) assessed as residual activity using [gamma-33P]ATP as substrate at 1 uM
Summary of the method: (§3)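 Kinase panel screen with each compound at 1 µM, in duplicate. Reactions were started with [γ-33P]ATP (800 cpm/pmol) at 5, 20 or 50 µM, chosen per enzyme to be at or below its ATP Km. Reactions were stopped with phosphoric acid and spotted onto P81 filters. Results are given as residual kinase activity.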

[9] = target: Dual specificity tyrosine-phosphorylation-regulated kinase 3 (Homo sapiens) (UniProt O43781); assay: Inhibition of recombinant DYRK3 (unknown origin) assessed as residual activity using [gamma-33P]ATP as substrate at 1 uM; summary of the method: as §2
[10] = target: Insulin receptor-related protein (Homo sapiens) (UniProt P14616); assay: Inhibition of recombinant IRR (unknown origin) assessed as residual activity using [gamma-33P]ATP as substrate at 1 uM; summary of the method: as §2
[11] = target: Aurora kinase B (Homo sapiens) (UniProt Q96GD4); assay: Inhibition of recombinant AURB (unknown origin) assessed as residual activity using [gamma-33P]ATP as substrate at 1 uM; summary of the method: as §2
Sequence of Aurora kinase B (Homo sapiens) (Q96GD4 whole entry): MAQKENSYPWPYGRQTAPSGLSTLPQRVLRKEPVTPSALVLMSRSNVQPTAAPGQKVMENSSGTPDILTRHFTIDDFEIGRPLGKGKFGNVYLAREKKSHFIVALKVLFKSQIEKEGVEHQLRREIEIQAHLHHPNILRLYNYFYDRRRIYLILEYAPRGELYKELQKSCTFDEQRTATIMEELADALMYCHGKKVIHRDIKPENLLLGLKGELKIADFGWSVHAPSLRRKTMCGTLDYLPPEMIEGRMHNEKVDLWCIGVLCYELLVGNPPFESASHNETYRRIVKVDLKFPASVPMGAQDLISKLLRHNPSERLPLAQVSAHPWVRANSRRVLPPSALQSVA

[12] = target: Tyrosine-protein kinase JAK2 (Homo sapiens) (UniProt O60674); assay: Inhibition of recombinant JAK2 (unknown origin) assessed as residual activity using [gamma-33P]ATP as substrate at 1 uM; summary of the method: as §2
[13] = target: Eukaryotic elongation factor 2 kinase (Homo sapiens) (UniProt O00418); assay: Inhibition of recombinant EF2K (unknown origin) assessed as residual activity using [gamma-33P]ATP as substrate at 1 uM; summary of the method: as §2
[14] = target: Mitogen-activated protein kinase kinase kinase 5 (Homo sapiens) (UniProt Q99683); assay: Inhibition of recombinant ASK1 (unknown origin) assessed as residual activity using [gamma-33P]ATP as substrate at 1 uM; summary of the method: as §2
Sequence of Mitogen-activated protein kinase kinase kinase 5 (Homo sapiens) (Q99683 whole entry): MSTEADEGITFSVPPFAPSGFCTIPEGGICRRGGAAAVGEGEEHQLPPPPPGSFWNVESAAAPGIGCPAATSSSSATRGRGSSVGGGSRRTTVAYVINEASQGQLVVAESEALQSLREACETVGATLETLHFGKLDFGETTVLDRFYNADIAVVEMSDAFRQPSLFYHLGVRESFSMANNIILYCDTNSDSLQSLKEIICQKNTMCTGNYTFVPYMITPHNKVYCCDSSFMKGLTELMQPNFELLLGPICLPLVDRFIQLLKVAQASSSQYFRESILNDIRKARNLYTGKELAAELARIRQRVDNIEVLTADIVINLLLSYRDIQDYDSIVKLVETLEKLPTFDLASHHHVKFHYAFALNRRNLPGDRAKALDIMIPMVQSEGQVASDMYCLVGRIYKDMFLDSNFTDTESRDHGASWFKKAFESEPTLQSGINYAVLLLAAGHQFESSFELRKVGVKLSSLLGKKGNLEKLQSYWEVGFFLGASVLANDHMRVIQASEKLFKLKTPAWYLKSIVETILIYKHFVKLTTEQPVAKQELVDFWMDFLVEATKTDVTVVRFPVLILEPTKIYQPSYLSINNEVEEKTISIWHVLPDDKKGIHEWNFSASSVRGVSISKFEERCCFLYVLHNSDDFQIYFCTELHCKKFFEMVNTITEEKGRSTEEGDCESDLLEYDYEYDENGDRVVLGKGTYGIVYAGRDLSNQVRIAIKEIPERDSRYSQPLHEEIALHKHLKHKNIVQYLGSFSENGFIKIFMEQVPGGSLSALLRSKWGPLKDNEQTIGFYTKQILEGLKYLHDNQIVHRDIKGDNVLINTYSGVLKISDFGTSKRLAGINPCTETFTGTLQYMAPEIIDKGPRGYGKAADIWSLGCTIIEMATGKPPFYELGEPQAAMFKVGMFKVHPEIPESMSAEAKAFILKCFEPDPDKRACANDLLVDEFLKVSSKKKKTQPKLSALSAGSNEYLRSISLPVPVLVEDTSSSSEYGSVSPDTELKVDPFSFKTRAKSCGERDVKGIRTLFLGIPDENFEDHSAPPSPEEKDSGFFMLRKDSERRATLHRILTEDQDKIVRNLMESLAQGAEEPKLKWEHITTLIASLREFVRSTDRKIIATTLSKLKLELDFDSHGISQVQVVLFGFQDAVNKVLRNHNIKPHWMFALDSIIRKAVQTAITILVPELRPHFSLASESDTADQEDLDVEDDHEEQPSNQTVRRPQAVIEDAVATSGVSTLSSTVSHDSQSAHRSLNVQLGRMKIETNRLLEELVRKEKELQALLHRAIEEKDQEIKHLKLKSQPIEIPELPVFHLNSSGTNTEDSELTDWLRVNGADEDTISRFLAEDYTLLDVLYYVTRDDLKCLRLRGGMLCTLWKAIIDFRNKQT

[15] = target: NUAK family SNF1-like kinase 1 (Homo sapiens) (UniProt O60285); assay: Inhibition of recombinant NUAK1 (unknown origin) assessed as residual activity using [gamma-33P]ATP as substrate at 1 uM; summary of the method: as §1
[16] = target: Mitogen-activated protein kinase 13 (Homo sapiens) (UniProt O15264); assay: Inhibition of recombinant p38 MAPKdelta (unknown origin) assessed as residual activity using [gamma-33P]ATP as substrate at 1 uM; summary of the method: as §3
[17] = target: Ribosomal protein S6 kinase alpha-5 (Homo sapiens) (UniProt O75582); assay: Inhibition of recombinant MSK1 (unknown origin) assessed as residual activity using [gamma-33P]ATP as substrate at 1 uM; summary of the method: as §1
Sequence of Ribosomal protein S6 kinase alpha-5 (Homo sapiens) (O75582 whole entry, looked up): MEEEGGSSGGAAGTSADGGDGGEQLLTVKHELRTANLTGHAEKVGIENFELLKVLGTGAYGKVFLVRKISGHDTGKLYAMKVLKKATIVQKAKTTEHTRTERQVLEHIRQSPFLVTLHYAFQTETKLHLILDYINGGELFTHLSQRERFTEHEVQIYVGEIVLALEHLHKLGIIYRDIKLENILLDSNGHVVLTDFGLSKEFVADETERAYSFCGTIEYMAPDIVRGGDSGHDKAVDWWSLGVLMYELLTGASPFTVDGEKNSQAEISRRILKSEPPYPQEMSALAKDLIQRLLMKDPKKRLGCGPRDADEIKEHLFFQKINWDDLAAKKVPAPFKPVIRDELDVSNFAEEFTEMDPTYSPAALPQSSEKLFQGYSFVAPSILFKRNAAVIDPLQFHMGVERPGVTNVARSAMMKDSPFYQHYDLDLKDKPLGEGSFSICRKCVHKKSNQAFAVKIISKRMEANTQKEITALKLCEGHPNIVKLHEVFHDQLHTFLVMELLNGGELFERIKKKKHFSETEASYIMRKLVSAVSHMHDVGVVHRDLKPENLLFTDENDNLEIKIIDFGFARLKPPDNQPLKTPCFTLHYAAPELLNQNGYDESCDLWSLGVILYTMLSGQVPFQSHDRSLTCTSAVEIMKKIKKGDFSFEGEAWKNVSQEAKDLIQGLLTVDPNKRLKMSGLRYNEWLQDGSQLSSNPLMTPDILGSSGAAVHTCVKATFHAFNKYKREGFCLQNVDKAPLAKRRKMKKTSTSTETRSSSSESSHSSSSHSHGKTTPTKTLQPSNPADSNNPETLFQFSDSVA

[18] = target: Mitogen-activated protein kinase 3 (Homo sapiens) (UniProt P27361); assay: Inhibition of recombinant ERK1 (unknown origin) assessed as residual activity using [gamma-33P]ATP as substrate at 1 uM; summary of the method: as §2
[19] = target: Interleukin-1 receptor-associated kinase 1 (Homo sapiens) (UniProt P51617); assay: Inhibition of recombinant IRAK1 (unknown origin) assessed as residual activity using [gamma-33P]ATP as substrate at 1 uM; summary of the method: as §2
Sequence of Interleukin-1 receptor-associated kinase 1 (Homo sapiens) (P51617 whole entry, looked up): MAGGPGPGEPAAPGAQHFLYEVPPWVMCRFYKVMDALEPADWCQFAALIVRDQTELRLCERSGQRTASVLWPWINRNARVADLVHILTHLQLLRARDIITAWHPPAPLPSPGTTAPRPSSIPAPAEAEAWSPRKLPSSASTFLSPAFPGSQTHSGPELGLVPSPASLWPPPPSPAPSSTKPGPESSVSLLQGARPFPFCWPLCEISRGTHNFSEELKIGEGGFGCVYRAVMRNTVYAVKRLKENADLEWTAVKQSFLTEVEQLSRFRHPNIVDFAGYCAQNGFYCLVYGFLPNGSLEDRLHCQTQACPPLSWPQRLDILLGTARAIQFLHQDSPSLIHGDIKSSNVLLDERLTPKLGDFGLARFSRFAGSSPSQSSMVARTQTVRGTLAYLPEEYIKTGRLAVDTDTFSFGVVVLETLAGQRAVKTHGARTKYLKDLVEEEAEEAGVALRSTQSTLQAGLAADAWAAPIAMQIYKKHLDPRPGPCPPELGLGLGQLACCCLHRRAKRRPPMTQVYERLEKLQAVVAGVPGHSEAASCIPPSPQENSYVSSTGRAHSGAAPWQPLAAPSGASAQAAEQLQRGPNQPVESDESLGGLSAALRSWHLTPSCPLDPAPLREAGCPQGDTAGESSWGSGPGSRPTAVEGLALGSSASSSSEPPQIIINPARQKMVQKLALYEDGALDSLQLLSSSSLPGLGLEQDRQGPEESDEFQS

[20] = target: Tyrosine-protein kinase SYK (Homo sapiens) (UniProt P43405); assay: Inhibition of recombinant SYK (unknown origin) assessed as residual activity using [gamma-33P]ATP as substrate at 1 uM; summary of the method: as §3
[21] = target: Serine/threonine-protein kinase N2 (Homo sapiens) (UniProt Q16513); assay: Inhibition of recombinant PRK2 (unknown origin) assessed as residual activity using [gamma-33P]ATP as substrate at 1 uM; summary of the method: as §1
[22] = target: Serine/threonine-protein kinase pim-2 (Homo sapiens) (UniProt Q9P1W9); assay: Inhibition of recombinant PIM2 (unknown origin) assessed as residual activity using [gamma-33P]ATP as substrate at 1 uM; summary of the method: as §1
[23] = target: 5'-AMP-activated protein kinase catalytic subunit alpha-2 (Homo sapiens) (UniProt P54646); assay: Inhibition of recombinant AMPK (unknown origin) assessed as residual activity using [gamma-33P]ATP as substrate at 1 uM; summary of the method: as §2
[24] = target: Dual specificity mitogen-activated protein kinase kinase 2 (Homo sapiens) (UniProt P36507); assay: Inhibition of recombinant MKK2 (unknown origin) assessed as residual activity using [gamma-33P]ATP as substrate at 1 uM; summary of the method: as §1
[25] = target: Inhibitor of nuclear factor kappa-B kinase subunit beta (Homo sapiens) (UniProt O14920); assay: Inhibition of recombinant IKKbeta (unknown origin) assessed as residual activity using [gamma-33P]ATP as substrate at 1 uM; summary of the method: as §2
[26] = target: Angiopoietin-1 receptor (Homo sapiens) (UniProt Q02763); assay: Inhibition of recombinant TIE2 (unknown origin) assessed as residual activity using [gamma-33P]ATP as substrate at 1 uM; summary of the method: as §3
Sequence of Angiopoietin-1 receptor (Homo sapiens) (Q02763 whole entry): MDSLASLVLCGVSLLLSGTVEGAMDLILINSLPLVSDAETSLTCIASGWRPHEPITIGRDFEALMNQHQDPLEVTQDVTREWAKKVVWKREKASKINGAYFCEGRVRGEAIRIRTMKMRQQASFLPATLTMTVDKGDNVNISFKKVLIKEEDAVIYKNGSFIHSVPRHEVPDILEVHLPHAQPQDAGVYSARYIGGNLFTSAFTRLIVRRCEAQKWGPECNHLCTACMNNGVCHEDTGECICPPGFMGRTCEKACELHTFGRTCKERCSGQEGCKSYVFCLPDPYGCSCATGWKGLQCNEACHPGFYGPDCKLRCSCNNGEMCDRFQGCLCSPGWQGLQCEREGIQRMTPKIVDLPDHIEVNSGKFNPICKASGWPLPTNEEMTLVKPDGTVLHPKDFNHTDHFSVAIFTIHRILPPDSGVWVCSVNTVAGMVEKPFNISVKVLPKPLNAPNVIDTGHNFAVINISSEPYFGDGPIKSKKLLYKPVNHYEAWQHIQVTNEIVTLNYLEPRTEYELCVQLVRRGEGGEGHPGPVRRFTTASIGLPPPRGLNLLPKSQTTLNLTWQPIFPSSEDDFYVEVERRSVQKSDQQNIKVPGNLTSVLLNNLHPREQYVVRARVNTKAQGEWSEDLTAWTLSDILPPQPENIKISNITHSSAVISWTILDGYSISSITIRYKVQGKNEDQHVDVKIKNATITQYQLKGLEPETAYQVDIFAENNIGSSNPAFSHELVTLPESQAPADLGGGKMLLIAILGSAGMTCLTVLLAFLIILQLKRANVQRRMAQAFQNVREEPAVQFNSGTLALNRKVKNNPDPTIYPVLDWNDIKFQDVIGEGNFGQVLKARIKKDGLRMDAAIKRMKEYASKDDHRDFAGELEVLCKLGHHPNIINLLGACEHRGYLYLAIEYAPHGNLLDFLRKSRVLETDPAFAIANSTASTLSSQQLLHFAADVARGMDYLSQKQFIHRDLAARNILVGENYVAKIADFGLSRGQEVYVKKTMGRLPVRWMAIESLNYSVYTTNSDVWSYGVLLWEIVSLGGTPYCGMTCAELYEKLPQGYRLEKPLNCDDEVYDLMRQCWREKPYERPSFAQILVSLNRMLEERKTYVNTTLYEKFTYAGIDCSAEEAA

[27] = target: Mitogen-activated protein kinase 11 (Homo sapiens) (UniProt Q15759); assay: Inhibition of recombinant p38 MAPKbeta (unknown origin) assessed as residual activity using [gamma-33P]ATP as substrate at 1 uM; summary of the method: as §3

Compound	Activity [1]	Activity [2]	Activity [3]	Activity [4]	Activity [5]	Activity [6]	Activity [7]	Activity [8]	Activity [9]	Activity [10]	Activity [11]	Activity [12]	Activity [13]	Activity [14]	Activity [15]	Activity [16]	Activity [17]	Activity [18]	Activity [19]	Activity [20]	other results
CC[C@H](CO)Nc1nc(NC(=N)N)c2ncn(C(C)C)c2n1	64%	88%	111%	58%	22%	17%	27%	77%	18%	19%	47%	16%	94%	100%	8%	37%	46%	50%	26%	58%	Activity [21]: 85%; Activity [22]: 88%; Activity [23]: 29%; Activity [24]: 53%; Activity [25]: 74%; Activity [26]: 39%; Activity [27]: 64%
CC[C@@H](CO)Nc1nc(NC(=N)N)c2ncn(C(C)C)c2n1	75%	78%	103%	46%	41%	11%	16%	71%	11%	16%	70%	16%	94%	81%	7%	23%	38%	28%	17%	50%	Activity [21]: 84%; Activity [22]: 91%; Activity [23]: 22%; Activity [24]: 39%; Activity [25]: 76%; Activity [26]: 40%; Activity [27]: 66%
